A short description of series [1]: Cytotoxicity against human MT4 cells after 96 hrs by MTT assay. Type of series: cell-based. A general note: Tetrazolium assays rely on reduction of a dye to a coloured formazan, in cell work by metabolically active cells.
The next series deals with CCRF-CEM. As to the kind of experiment: Cytotoxicity against human CCRF-CEM cells after 96 hrs by MTT assay. Type of series: functional. The gist of the method: (§1)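 Haematological tumour lines were seeded at 1 × 10^5 cells/ml in RPMI-1640 with 10% FCS plus penicillin/streptomycin. Serial dilutions from a 100 mM DMSO stock were added. After 96 h at 37 °C in 5% CO2, viability was read by MTT. The 50% proliferation-inhibiting concentration (µM) was obtained by linear regression against untreated controls, which completed at least three rounds of multiplication. Values are means of three determinations.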

In another series the test system is WIL2-NS. Put plainly: Cytotoxicity against human WIL2-NS cells after 96 hrs by MTT assay. Type of series: functional. The method in brief:
as §1

In a further series the test system is CCRF-SB. Put plainly: Cytotoxicity against human CCRF-SB cells after 96 hrs by MTT assay. Type of series: functional. The method in brief:
as §1

In a further series the test system is SK-MEL-28. As to the kind of experiment: Cytotoxicity against human SK-MEL-28 cells after 96 hrs by MTT assay. As to conditions: SK-MEL-28, 96 h. Type of series: functional. The gist of the method:
(§2)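 Solid tumour lines were seeded at 1 × 10^5 cells/ml in line-specific media with 10% FCS and antibiotics. Serial dilutions from a 100 mM DMSO stock were added. After 96 h at 37 °C in 5% CO2, viability was read by MTT. The 50% growth-inhibiting concentration (µM) was obtained by linear regression versus untreated controls. Values are means of three independent determinations.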

A further series concerns MCF7. As to the kind of experiment: Cytotoxicity against human MCF7 cells after 96 hrs by MTT assay. The conditions noted are these: MCF7, 96 h. Type of series: functional. The gist of the method: as §2
For a further series, the system named is SK-MES-1. As to the kind of experiment: Cytotoxicity against human SKMES1 cells after 96 hrs by MTT assay. Type of series: functional. As to conditions: SK-MES-1, 96 h. The gist of the method:
as §2

The test system of another series is HepG2. Put plainly: Cytotoxicity against human HepG2 cells after 96 hrs by MTT assay. Type of series: functional. The conditions noted are these: HepG2, 96 h. The method in brief:
as §2

The test system of a further series is DU-145. As to the kind of experiment: Cytotoxicity against human DU145 cells after 96 hrs by MTT assay. Type of series: functional. As to conditions: DU-145, 96 h. The method in brief: as §2
The test system of series [2] is Mus musculus. As to the kind of experiment: Toxicity in Albino Swiss mouse assessed as locomotor activity administered at doses equivalent to 0.1 ED50, ip measured after 1 hr for 30 mins. Type of series: organism-based. The conditions noted are these: in vivo. The gist of the method:
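Spontaneous locomotor activity of single male Albino Swiss mice in photoresistor actometers (two light beams), beam crossings recorded for 30 min, starting 60 min after i.p. compound in 0.5% methylcellulose.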

The test system of series [3] is Mus musculus. Put plainly: Toxicity in Albino Swiss mouse assessed as effect on amphetamine-induced hyperactivity administered at doses equivalent to 0.1 ED50, ip. Type of series: organism-based. The conditions noted are these: in vivo. The gist of the method: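 Compound i.p. in 0.5% methylcellulose 60 min before test; amphetamine 5 mg/kg s.c. 30 min before test; single mice in photoresistor actometers, light-beam crossings counted for 30 min.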

Series [4] relates to Mus musculus. As to the kind of experiment: Antinociceptive activity in Albino Swiss mouse administered at doses equivalent to 0.025 to 0.1 ED50, ip. Type of series: functional, organism-based.
Series [5] relates to Mus musculus. Put plainly: Antinociceptive activity in Albino Swiss mouse administered at doses equivalent to 0.025 to 0.1 ED50, ip in presence of naloxone. Type of series: functional, organism-based. The method in brief:
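Acetic acid (0.6%, i.p.) writhing test in male Albino Swiss mice, compound i.p. in 0.5% methylcellulose 60 min prior, with naloxone 5 mg/kg s.c.; writhes counted 10 min from 5 min post-acid; mean ± S.E.M., 8–10 mice per group.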

The test system of series [6] is Mus musculus. Put plainly: Toxicity in Albino Swiss mouse assessed as motor coordination administered at doses equivalent to 0.1 ED50, ip by chimney test. Type of series: organism-based. The conditions noted are these: in vivo.
For series [7], the system named is Mus musculus. As to the kind of experiment: Toxicity in Albino Swiss mouse assessed as motor coordination administered at doses equivalent to 0.1 ED50, ip by rota rod test. Type of series: organism-based. The conditions noted are these: in vivo.
Series [8] concerns Mus musculus. As to the kind of experiment: Anticonvulsant activity in Albino Swiss mouse assessed as protection against pentylenetetrazole-induced severity of clonic or tonic seizures administered at doses equivalent to 0.1 ED50, ip. Type of series: functional, organism-based.
In series [9] the test system is Mus musculus. As to the kind of experiment: Anticonvulsant activity in Albino Swiss mouse assessed as protection against pentylenetetrazole-induced mortality administered at doses equivalent to 0.1 ED50, ip. Type of series: functional, organism-based.
For series [10], the system named is Mus musculus. Put plainly: Reduction of 5-hydroxytryptophan-induced head twitch in Albino Swiss mouse administered at doses equivalent to 0.1 ED50, ip. Type of series: functional, organism-based.
In series [11] the test system is Mus musculus. As to the kind of experiment: Reduction of body temperature in normothermic Albino Swiss mouse administered at doses equivalent to 0.1 ED50, ip measured in rectum by thermistor thermometer analysis. Type of series: ADME, organism-based. As to conditions: in vivo.
The subject of series [12] is Staphylococcus epidermidis. Put plainly: Antibacterial activity against methicillin-resistant Staphylococcus epidermidis clinical isolate 311/08 after 18 hrs by twofold serial agar dilution technique. Type of series: functional. As to conditions: clinical isolate 311/08, 18 h. The method in brief:
(§3)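 Clinical isolates came from patients in Warsaw Medical University Hospitals and were classed as methicillin-susceptible or -resistant. MIC was determined by twofold serial agar dilution on Mueller–Hinton II agar (CLSI), 3.125–400 µg/mL in agar, with compounds in methanol or DMSO. Inoculum was 10^4 CFU/mL and plates were read after 18 h at 35 °C.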
Background: Agar dilution tests growth on a series of plates holding different concentrations.

Series [13] relates to Staphylococcus epidermidis. As to the kind of experiment: Antibacterial activity against methicillin-resistant Staphylococcus epidermidis clinical isolate 315/08 after 18 hrs by twofold serial agar dilution technique. Type of series: functional. The conditions noted are these: clinical isolate 315/08, 18 h. The method in brief: as §3
In series [14] the test system is Staphylococcus epidermidis. As to the kind of experiment: Antibacterial activity against methicillin-resistant Staphylococcus epidermidis clinical isolate 316/08 after 18 hrs by twofold serial agar dilution technique. Type of series: functional. As to conditions: clinical isolate 316/08, 18 h. The method in brief:
as §3

The subject of series [15] is Staphylococcus epidermidis. As to the kind of experiment: Antibacterial activity against methicillin-resistant Staphylococcus epidermidis clinical isolate 317/08 after 18 hrs by twofold serial agar dilution technique. Type of series: functional. As to conditions: clinical isolate 317/08, 18 h. The method in brief: as §3
The subject of series [16] is Staphylococcus epidermidis. Put plainly: Antibacterial activity against methicillin-resistant Staphylococcus epidermidis clinical isolate 318/08 after 18 hrs by twofold serial agar dilution technique. As to conditions: clinical isolate 318/08, 18 h. Type of series: functional. The gist of the method:
as §3

In series [17] the test system is Staphylococcus epidermidis. As to the kind of experiment: Antibacterial activity against methicillin-resistant Staphylococcus epidermidis clinical isolate 340/09 after 18 hrs by twofold serial agar dilution technique. Type of series: functional. The conditions noted are these: clinical isolate 340/09, 18 h. The method in brief: as §3
Series [18] relates to Staphylococcus epidermidis. Put plainly: Antibacterial activity against methicillin-resistant Staphylococcus epidermidis clinical isolate 341/09 after 18 hrs by twofold serial agar dilution technique. Type of series: functional. The conditions noted are these: clinical isolate 341/09, 18 h. The method in brief: as §3
Series [19] deals with Staphylococcus epidermidis. As to the kind of experiment: Antibacterial activity against methicillin-resistant Staphylococcus epidermidis clinical isolate 342/09 after 18 hrs by twofold serial agar dilution technique. Type of series: functional. The conditions noted are these: clinical isolate 342/09, 18 h. The gist of the method:
as §3

Series [20] relates to Staphylococcus epidermidis. As to the kind of experiment: Antibacterial activity against methicillin-resistant Staphylococcus epidermidis clinical isolate 343/09 after 18 hrs by twofold serial agar dilution technique. Type of series: functional. As to conditions: clinical isolate 343/09, 18 h. The gist of the method:
as §3

Series [21] has as its system Staphylococcus epidermidis. Put plainly: Antibacterial activity against methicillin-resistant Staphylococcus epidermidis clinical isolate 377/09 after 18 hrs by twofold serial agar dilution technique. Type of series: functional. As to conditions: clinical isolate 377/09, 18 h. The method in brief: as §3
For series [22], the system named is Human immunodeficiency virus 1. Put plainly: Antiviral activity against HIV1 infected in human MT4 cells assessed as virus-induced cytopathogenicity after 4 days by MTT assay. Type of series: functional, organism-based. The conditions noted are these: Human immunodeficiency virus 1, MT4, 96 h.
Series [23] is described as follows: Cytotoxicity against human MRC5 cells after 96 hrs by MTT assay. Type of series: cell-based. The method in brief:
(§4)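 Normal fibroblasts seeded at 1 × 10^5 cells/ml in specific media with 10% FCS and antibiotics; serial compound dilutions (100 mM DMSO stock); 96 h at 37 °C, 5% CO2; MTT read-out; 50% proliferation-reduction concentration by linear regression vs untreated controls; mean of three determinations.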

The nature of series [24]: Cytotoxicity against human CRL7065 cells after 96 hrs by MTT assay. Type of series: cell-based, CRL-7065. The method in brief: as §4

SMILES strings stand for the structures. Activity calls are given as the source filed them. The calls are words filed in the database; no cut-off is given here. Bounds are passed on as bounds.

As for `CC[C@@]1(O)C(=O)OCc2c1cc1n(c2=O)Cc2cc3ccccc3nc2-1` [CAMPTOTHECIN], the CC50 at 96 h in [1] is 0.004 µM. The CC50 was 0.003 µM in the series on CCRF-CEM; 0.005 µM in the series with WIL2-NS; 0.004 µM in the series with CCRF-SB; 0.07 µM with SK-MEL-28; 0.08 µM in the series on MCF7; 0.05 µM in the series with SK-MES-1. Moreover, the CC50 was determined as 0.04 µM in the series with HepG2 and 0.08 µM in the series on DU-145.
Turning to `Nc1ncnn1/C(S)=N/Cc1ccccc1`, the Activity entry is reported as “Non-toxic” in the series on Mus musculus [2]; “Non-toxic” in the series on Mus musculus [3]; “Non-toxic” in the series on Mus musculus [6]; “Non-toxic” in the series on Mus musculus [7]; “Toxic” with Mus musculus [11]. In addition, the result in the series on Mus musculus [4] and in the series with Mus musculus [10] was Active. Further, the outcome in the series with Mus musculus [5], with Mus musculus [8] and in the series on Mus musculus [9] was inactive. Besides, the MIC in series [12], in series [13], in series [14], in series [15], in series [16] and in series [17] was more than 400 µg/mL throughout. Also, the MIC in series [18], in series [19], in series [20] and in [21] was more than 400 µg/mL each time. The CC50 at 96 h in [1] was 7.4 µM; in [23] it was 43 µM; in series [24], 47 µM. The concentration giving a half-maximal response (EC50) in [22] is more than 7.4 µM. The CC50 in the series with CCRF-CEM was 39 µM; with WIL2-NS it was 52 µM; in the series on CCRF-SB it was 42 µM; in the series with SK-MEL-28, 72 µM; in the series with MCF7, 49 µM; with SK-MES-1 it was 85 µM. In addition, the CC50 came out at 78 µM in the series with HepG2 and 11 µM in the series with DU-145.

By CC50 is commonly meant the concentration giving 50% cytotoxicity. A high value points to lower toxicity to the cells. In general, MIC refers to the lowest concentration found to suppress growth. Lower therefore signals inhibition by little substance. By EC50 is commonly meant the concentration that produces a half-maximal response.

(Values after ChEMBL document CHEMBL2062460, “Disubstituted thiourea derivatives and their activity on CNS: synthesis and biological evaluation” (Eur J Med Chem, 2012).)
